Converted amounts (≈) assume the structure as drawn. The source made the active and inactive calls. No cut-off for these calls is given here.
Columns and labels:
[1] = Thermodynamic solubility in PBS at pH 7.4 after 24 hrs by UPLC-MS analysis; assay type: physicochemical; conditions: for solubility thermodynamic at 24 h: PBS, pH 7.4, read-out: Therm_solubility
Outline: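 Thermodynamic solubility assay in phosphate buffered saline, pH 7.4.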

[2] = Cytoprotective activity in rat INS-1E cells assessed as suppression of cytokine-induced caspase-3/7 activation after 48 hrs by luminescence assay; assay type: functional, cell-based
Outline: (§1)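 INS-1E β-cells exposed to a cytokine mixture (IFN-γ at 500 ng/mL; IL-1β and TNF-α lowered 20- and 10-fold from standard levels) with compound for 48 h; caspase-3/7 activation read as apoptosis. IC50 from dose-response in three replicates; maximum activity expressed as % rescue from cytokine-induced caspase-3/7 activation.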

[3] = Cytoprotective activity in rat INS-1E cells assessed as suppression of cytokine-induced caspase-3/7 activation after 48 hrs by luminescence assay relative to control; assay type: functional; outline: as §1
INS-1E [4] = test: Inhibition of IFNgamma-induced JAK1/JAK2 signaling in rat INS-1E cells assessed as STAT1 nuclear translocation at 10 uM after 30 mins by immunofluorescence assay; assay type: cell-based
Outline: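 IFN-γ-stimulated INS-1E β-cells, with or without compound, for 30 min; cells fixed and STAT1 subcellular (cytoplasm vs nucleus) localization monitored by immunofluorescence imaging.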

INS-1E [5] = test: Effect on total STAT1 level in rat INS-1E cells at 10 uM after 30 mins by Western blotting analysis; assay type: functional, cell-based
INS-1E [6] = test: Inhibition of JAK1/JAK2 in rat INS-1E cells assessed as inhibition of IFNgamma-induced STAT1 phosphorylation at Tyr701 and Ser727 at 10 uM after 30 mins by Western blotting analysis; assay type: cell-based
Outline: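 INS-1E β-cells treated with IFN-γ with or without compound for 30 min; STAT1 phosphorylation at Tyr701 and Ser727 assessed by Western blotting.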

| SMILES | solubility thermodynamic at 24 h [1] | IC50 [2] | %max [3] | inhibition (INS-1E [4]) | inhibition (INS-1E [5]) | inhibition (INS-1E [6]) | Therm_solubility ([1]; buffer, pH 7.4, 24 h) |
| --- | --- | --- | --- | --- | --- | --- | --- |
| C[C@@H]1CN([C@@H](C)CO)C(=O)c2cccc(NC(=O)Nc3ccnc4ccccc34)c2O[C@H]1CN(C)S(=O)(=O)c1ccc2c(c1)OCCO2 | 30.3 µM (≈ 20.5 µg/mL) | > 20 µM | – | – | – | – | – |
| C[C@@H]1CN([C@@H](C)CO)C(=O)c2cccc(NC(=O)Nc3cccc4cnccc34)c2O[C@H]1CN(C)S(=O)(=O)c1ccc2c(c1)OCCO2 | 60.5 µM (≈ 40.9 µg/mL) | 4.65 µM | 59% | – | – | – | – |
| C[C@@H]1CN([C@@H](C)CO)C(=O)c2cccc(NC(=O)Nc3nccc4ccccc34)c2O[C@H]1CN(C)S(=O)(=O)c1ccc2c(c1)OCCO2 | 0.7 µM (≈ 0.473 µg/mL) | 1.05 µM | 21% | – | – | – | – |
| C[C@@H]1CN([C@@H](C)CO)C(=O)c2cccc(NC(=O)Nc3cccc4cccnc34)c2O[C@H]1CN(C)S(=O)(=O)c1ccc2c(c1)OCCO2 | 1.8 µM (≈ 1.22 µg/mL) | 3.26 µM | 69% | Active | inactive | Active | – |
| C[C@@H]1CN([C@@H](C)CO)C(=O)c2cccc(NC(=O)NCc3cccc4ccccc34)c2O[C@H]1CN(C)S(=O)(=O)c1ccc2c(c1)OCCO2 | 0.1 µM (≈ 0.0689 µg/mL) | > 20 µM | – | inactive | inactive | inactive | – |
| C[C@@H]1CN([C@@H](C)CO)C(=O)c2cccc(NC(=O)Nc3cccc4ccncc34)c2O[C@H]1CN(C)S(=O)(=O)c1ccc2c(c1)OCCO2 | 101 µM (≈ 68.5 µg/mL) | – | – | – | – | – | – |
| C[C@@H]1CN([C@@H](C)CO)C(=O)c2cccc(NC(=O)Nc3cccc4ccccc34)c2O[C@H]1CN(C)S(=O)(=O)c1ccc2c(c1)OCCO2 | – | 1.66 µM | 71% | Active | inactive | Active | 0.1 µM |
| C[C@@H]1CN([C@@H](C)CO)C(=O)c2cccc(NC(=O)Nc3cccc4ncccc34)c2O[C@H]1CN(C)S(=O)(=O)c1ccc2c(c1)OCCO2 | 138 µM (≈ 93.6 µg/mL) | 1.62 µM | 41% | – | – | – | – |
| C[C@@H]1CN([C@@H](C)CO)C(=O)c2cccc(NC(=O)Nc3cncc4ccccc34)c2O[C@H]1CN(C)S(=O)(=O)c1ccc2c(c1)OCCO2 | 84.9 µM (≈ 57.4 µg/mL) | 4.1 µM | 31% | – | – | – | – |
| C[C@@H]1CN([C@@H](C)CO)C(=O)c2cccc(NC(=O)N(C)c3cccc4ccccc34)c2O[C@H]1CN(C)S(=O)(=O)c1ccc2c(c1)OCCO2 | 11.2 µM (≈ 7.71 µg/mL) | 4.74 µM | 15% | – | – | – | – |

From ChEMBL document CHEMBL2346570, “Small-molecule inhibitors of cytokine-mediated STAT1 signal transduction in β-cells with improved aqueous solubility” (J Med Chem, 2013)
